Reference: ChEMBL document CHEMBL1125497, “Synthesis and anticonvulsant activity of enaminones” (J Med Chem, 1992)

Key:
[1] = Antiepileptic activity in male CF1 mice 30 min after administration measured in subcutaneous pentylenetetrazole (scMet) test at a dose of 300 mg/kg (no. of animals treated /protected); activity value is 0/1; format: functional, Mus musculus
[2] = Antiepileptic activity in male CF1 mice 30 min after administration measured in maximum electroshock seizure(MES) test at a dose of 300 mg/kg (no. of animals treated /protected); activity value is 0/1; format: functional, Mus musculus
[3] = Antiepileptic activity in male CF1 mice 4 hr after administration measured in maximum electroshock seizure(MES) test at a dose of 300 mg/kg (no. of animals treated /protected); activity value is 1/1; format: functional, Mus musculus
[4] = Antiepileptic activity in male CF1 mice 4 hr after administration measured in neurological toxicity (Tox) test at a dose of 300 mg/kg (no. of animals treated /protected); activity value is 0/2; format: functional, Mus musculus
[5] = Antiepileptic activity in male CF1 mice 4 hr after administration measured in subcutaneous pentylenetetrazole (scMet) test at a dose of 300 mg/kg; activity value is 0/1; format: functional, Mus musculus
[6] = Dose at which anticonvulsant activity was observed in mice; format: functional, Mus musculus
[7] = Antiepileptic activity in male CF1 mice 30 min after administration measured in neurological toxicity (Tox) test at a dose of 300 mg/kg (no. of animals treated /protected); activity value is 0/4; format: functional, Mus musculus
Rattus norvegicus = experiment: Dose reducing the seizure severity in rat cornea 1 hr after peroral administration; format: functional; conditions: po
Outline: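 Same corneal-kindled Sprague-Dawley rat procedure with the drug given po. Vehicles: 0.5% methylcellulose, 0.9% NaCl or corn oil. Single shock at the time of peak effect, scored on the modified Racine scale. ED50 by Litchfield-Wilcoxon, taken as the dose that reduced seizure severity by 50%.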

[8] = Anticonvulsant activity administered intraperitoneally in CF1 mice is the ability to protect the mice from MES(maximal electroshock seizure).; format: functional; conditions: Mus musculus, ip
[9] = (§1) Dose producing neurotoxic effects in 50% of the CF1 mice after intraperitoneal administration.; format: functional; conditions: Mus musculus, ip; read-out: ED50 (the source's name)
Outline: (§2)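 Phase II quantification in CF1 male mice (ca. 24–34 g), dosing ip or po in 0.5% methylcellulose suspension. ED50 is protection from tonic hind limb extension in MES. TD50 is rotorod neurotoxicity. Both were read at time of peak effect and derived by Litchfield–Wilcoxon with 95% confidence limits.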

[10] = Antiepileptic activity in male CF1 mice 30 min after administration measured in subcutaneous pentylenetetrazole (scMet) test at a dose of 100 mg/kg (no. of animals treated /protected); activity value is 0/1; format: functional, Mus musculus
[11] = Antiepileptic activity in male CF1 mice 4 hr after administration measured in maximum electroshock seizure(MES) test at a dose of 100 mg/kg (no. of animals treated /protected); activity value is 0/3; format: functional, Mus musculus
[12] = Antiepileptic activity in male CF1 mice 4 hr after administration measured in maximum electroshock seizure(MES) test at a dose of 300 mg/kg (no. of animals treated /protected); activity value is 0/1; format: functional, Mus musculus
[13] = Antiepileptic activity in male CF1 mice 30 min after administration measured in maximum electroshock seizure(MES) test at a dose of 100 mg/kg (no. of animals treated /protected); activity value is 2/3; format: functional, Mus musculus
[14] = Antiepileptic activity in male CF1 mice 30 min after administration measured in maximum electroshock seizure(MES) test at a dose of 300 mg/kg (no. of animals treated /protected); activity value is 1/1; format: functional, Mus musculus
[15] = Antiepileptic activity in male CF1 mice 30 min after administration measured in neurological toxicity (Tox) test at a dose of 100 mg/kg (no. of animals treated /protected); activity value is 0/8; format: functional, Mus musculus
[16] = Time of peak anticonvulsant effect in CF1 mice; format: functional, Mus musculus
Outline: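 Male CF1 mice (ca. 24–34 g), compound in 0.5% methylcellulose suspension given ip or po; time (h) at which MES protection (against tonic hind limb extension) peaked was recorded and used for ED50 determination.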

[17] = Time of peak neurotoxic effect in CF1 mice; format: ADME; conditions: mouse, in vivo
Outline: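 Male CF1 mice (ca. 24–34 g), compound ip in 0.5% methylcellulose suspension; neurological deficit assessed by rotorod test, time (h) of peak neurotoxic effect recorded for TD50 determination.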

[18] = Antiepileptic activity in male CF1 mice 4 hr after administration measured in neurological toxicity (Tox) test at a dose of 100 mg/kg (no. of animals treated /protected); activity value is 0/4; format: functional, Mus musculus
[19] = Antiepileptic activity in male CF1 mice 4 hr after administration measured in subcutaneous pentylenetetrazole (scMet) test at a dose of 100 mg/kg (no. of animals treated /protected); activity value is 0/1; format: functional, Mus musculus
[20] = Antiepileptic activity in male CF1 mice 4 hr after administration measured in subcutaneous pentylenetetrazole (scMet) test at a dose of 300 mg/kg (no. of animals treated /protected); activity value is 0/1; format: functional, Mus musculus
[21] = Protective index was measured as TD50/ED50; format: ADME; conditions: read-out: PI
[22] = Oral dose producing neurotoxic effects in 50% of rats; format: ADME, organism-based; conditions: rat, in vivo
Outline: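 Phase VI screen in male Sprague-Dawley rats dosed orally. MES protection and rotorod toxicity were scored as animals responding over animals tested at 0.25, 0.5, 1, 2 and 4 h.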

[23] = as §1; format: ADME; conditions: CF1, mouse, in vivo, ip; outline: as §2
[24] = Antiepileptic activity in male CF1 mice 30 min after administration measured in neurological toxicity (Tox) test at a dose of 300 mg/kg (no. of animals treated /protected); activity value is 1/4; format: functional, Mus musculus
[25] = Antiepileptic activity in male CF1 mice 30 min after administration measured in maximum electroshock seizure(MES) test at a dose of 100 mg/kg (no. of animals treated /protected); activity value is 1/3; format: functional, Mus musculus

Row | SMILES | Activity [1] | Activity [4] | Dose [6] | Activity [7] | ED50 [8] [mg/kg] | Activity [10] | Activity [11] | Activity [12] | Activity [14] | Activity [15] | TPE [16] | TPE [17] | Activity [18] | Activity [19] | Activity [20] | selectivity ratio [21] | further results
1 | COC(=O)C1C(=O)C=C(NNc2ccccc2)CC1C (stereo not given) | 0 | 0 | >100 mg/kg | 0 | – | – | – | – | – | – | – | – | – | – | – | – | Activity [2]: 0; Activity [3]: 1; Activity [5]: 0
2 | O=C1CN=C(c2ccccc2Cl)c2cc([N+](=O)[O-])ccc2N1 [CLONAZEPAM] | – | – | – | – | – | – | – | – | – | – | – | – | – | – | – | – | ED50 (Rattus norvegicus): 0.7 mg/kg
3 | CC1(C)CC(O)=C/C(=N\c2ccccc2)C1 | 0 | 0 | <=100 mg kg-1 | 0 | 109 | 0 | 0 | 0 | 1 | 0 | 0.5 | 0.5 | 0 | 0 | 0 | 2.1 | TD50 [9]: 233 mg/kg; Activity [13]: 2; TD50 [22]: > 250 mg/kg
4 | COC(=O)C1C(O)=C/C(=N\Cc2ccccc2)CC1(C)C (stereo not given) | 0 | 0 | >100 mg/kg | – | 132 | – | – | 0 | 1 | – | 0.5 | 1 | – | – | 0 | 3.8 | TD50 [23]: > 500 mg/kg; Activity [24]: 1
5 | COC(=O)C1C(=O)C=C(Nc2cc(OC)ccc2OC)CC1C (stereo not given) | 0 | 0 | <=100 mg kg-1 | 0 | – | 0 | 0 | 0 | 1 | 0 | – | – | 0 | 0 | 0 | – | Activity [25]: 1
6 | NC(=O)N1c2ccccc2C=Cc2ccccc21 [CARBAMAZEPINE] | – | – | – | – | 8.8 | – | – | – | – | – | 0.25 | 0.25 | – | – | – | – | –
